These results are taken from ChEMBL document CHEMBL4765342, “Substituted benzothiophene and benzofuran derivatives as a novel class of bone morphogenetic Protein-2 upregulators: Synthesis, anti-osteoporosis efficacies in ovariectomized rats and a zebrafish model, and ADME properties” (Eur J Med Chem, 2020).

Structures are written as SMILES. pIC50: −log10 of the molar value. Bounds are passed on as bounds.

One data set is described as follows: in vitro. As to conditions: human, liver microsomes. For orientation: Liver microsomes are a subcellular fraction often used to study metabolism.
Data set [1] is described as follows: Toxicity in BALB/c mouse assessed as effect on hair at 50 to 100 mg/kg, ig administered for 14 days. The class given is organism-based. As to conditions: in vivo, po, 336 h, dose 50-100 mg/kg, time 14 day. The essentials:
(§1)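 BALB/c mice, 10 per group, gavaged daily for 14 days at 50 or 100 mg/kg; blank control group included. Hair, behaviour and neurological signs (fremitus, convulsion, spasm, gait disturbance) were observed. At day 14, mice were weighed and given routine blood tests and serum biochemistry (ALT, AST, urea, creatinine; n = 10). Liver and kidney were examined on paraffin-embedded histology sections.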

Data set [2] in a line: Toxicity in BALB/c mouse assessed as convulsion at 50 to 100 mg/kg, ig administered for 14 days. The class given is organism-based. As to conditions: in vivo, po, 336 h, dose 50-100 mg/kg, time 14 day. A digest of the protocol: as §1
The target in a further data set is Cytochrome P450 3A4 (Homo sapiens, UniProt P08684). As to the kind of experiment: Inhibition of CYP3A4 in human liver microsomes using midazolam as substrate incubated for 5 mins followed by NADPH addition and measured after 20 mins by LC-MS/MS analysis. Type of data set: ADME. A digest of the protocol: (§2)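 Human liver microsomes at 0.2 mg/mL mixed with probe substrates, preincubated 5 min at 37 °C. Reaction started with NADPH and run 20 min at 37 °C in a shaking bath. Quenched, held at -20 °C for 1 h, centrifuged, and the supernatant analysed by LC/MS/MS. Assay validated with specific inhibitors for each isoform.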
Sequence of Cytochrome P450 3A4 (P08684 whole entry, canonical isoform): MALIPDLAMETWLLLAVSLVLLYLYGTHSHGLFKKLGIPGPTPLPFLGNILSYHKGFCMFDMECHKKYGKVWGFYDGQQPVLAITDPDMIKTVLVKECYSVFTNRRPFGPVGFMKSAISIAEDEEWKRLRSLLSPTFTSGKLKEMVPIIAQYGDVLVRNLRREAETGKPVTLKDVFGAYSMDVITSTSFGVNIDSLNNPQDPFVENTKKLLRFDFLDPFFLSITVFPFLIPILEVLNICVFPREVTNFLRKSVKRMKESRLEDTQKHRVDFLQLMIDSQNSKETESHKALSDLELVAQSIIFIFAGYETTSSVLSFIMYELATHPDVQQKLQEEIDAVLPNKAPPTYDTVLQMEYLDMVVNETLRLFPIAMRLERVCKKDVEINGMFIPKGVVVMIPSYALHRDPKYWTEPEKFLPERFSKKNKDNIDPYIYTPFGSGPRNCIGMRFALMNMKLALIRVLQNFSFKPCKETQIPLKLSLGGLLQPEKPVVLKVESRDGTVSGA

Data set [3] is described as follows: Hepatotoxicity in BALB/c mouse assessed as effect on serum AST level at 50 to 100 mg/kg, ig administered for 14 days. Type of data set: toxicity, organism-based. As to conditions: in vivo, po, 336 h, dose 50-100 mg/kg, time 14 day. A digest of the protocol:
as §1

In a further data set the target is T1, Cytochrome P450 1A2 (Homo sapiens, UniProt P05177).
T1 sequence (P05177 whole entry): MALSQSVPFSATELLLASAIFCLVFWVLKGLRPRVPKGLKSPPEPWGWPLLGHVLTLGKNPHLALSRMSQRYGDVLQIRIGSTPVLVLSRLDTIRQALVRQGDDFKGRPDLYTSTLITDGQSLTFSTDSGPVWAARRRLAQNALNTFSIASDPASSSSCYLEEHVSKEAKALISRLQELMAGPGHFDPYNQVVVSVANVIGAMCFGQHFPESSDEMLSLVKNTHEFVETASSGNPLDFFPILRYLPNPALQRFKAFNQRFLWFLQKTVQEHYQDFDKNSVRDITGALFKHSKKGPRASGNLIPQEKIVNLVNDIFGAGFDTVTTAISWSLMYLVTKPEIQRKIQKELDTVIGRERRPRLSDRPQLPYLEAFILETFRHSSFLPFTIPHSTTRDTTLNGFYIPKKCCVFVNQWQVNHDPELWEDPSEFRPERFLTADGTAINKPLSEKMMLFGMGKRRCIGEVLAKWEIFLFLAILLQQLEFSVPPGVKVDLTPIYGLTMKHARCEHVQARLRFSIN
As to the kind of experiment: Inhibition of CYP1A2 in human liver microsomes using phenacetin as substrate incubated for 5 mins followed by NADPH addition and measured after 20 mins by LC-MS/MS analysis. The class given is ADME. The essentials: as §2

A short description of data set [4]: Toxicity in BALB/c mouse assessed as muscle spasm at 50 to 100 mg/kg, ig administered for 14 days. As to conditions: in vivo, po, 336 h, dose 50-100 mg/kg, time 14 day. The class given is organism-based. The essentials:
as §1

Data set [5] is described as follows: Oral bioavailability in Sprague-Dawley rat at 10 mg/kg by LC-MS/MS analysis. Type of data set: ADME, organism-based. As to conditions: in vivo. A digest of the protocol: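 SD rats dosed iv or intragastrically. Plasma (50 µL) was mixed with diclofenac internal standard (50 ng/mL, 300 µL), vortexed, centrifuged at 4 °C, and the supernatant analysed by LC/MS/MS against spiked standard and QC curves. Noncompartmental parameters calculated; mean ± SD, n = 3 (bioavailability excepted).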

Data set [6] can be described thus: Toxicity in BALB/c mouse assessed as gait disturbance at 50 to 100 mg/kg, ig administered for 14 days. The class given is organism-based. As to conditions: in vivo, po, 336 h, dose 50-100 mg/kg, time 14 day. A digest of the protocol: as §1

In general, half-life refers to the time in which the quantity being followed falls by half. The low end stands for fast loss, the high end for slow loss. The pIC50 is the negative decadic logarithm of the IC50, by convention in mol/L. For orientation: bioavailability means dose-corrected exposure relative to a reference, in per cent. Lower therefore signals little systemic uptake.

Consider `COc1ccc2cc(C(=O)NCCN(C)C)oc2c1.CS(=O)(=O)O`, for which the half-life at 0.5 h, 100 µM in “in vitro” was found to be 103 min. In addition, the Activity entry in data set [1], in [2], in data set [3], in [4] and in [6] was “Non-Toxic” each time. The pIC50 at Cytochrome P450 3A4 and on Cytochrome P450 1A2 was under 5.00 throughout. The compound also displayed a bioavailability in data set [5] of 83.1%.
